In PMC5873441 (Diabetes, Obesity & Metabolism, 2018):
Where two headings read alike, the source gives them in different places.

Columns and labels:
[1] = Safety and tolerability of a single 0.5 mg dose; type: in vivo, human; settings: single s.c. 0.5 mg
Summary of the method: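 After one 0.5 mg s.c. thigh dose, participants stayed in-house ≥5 days, then had visits on days 7, 8, 15, 22 and 29 and follow-up on day 36. Monitoring covered adverse events, hypoglycaemic episodes, haematology, biochemistry (amylase, lipase), coagulation, calcitonin, urinalysis, vital signs, physical examination, ECG and fasting plasma glucose.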

[2] = type: in vivo, human
Summary of the method: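 Adults with normal hepatic function or mild, moderate or severe impairment (Child–Pugh), matched for age, sex and weight, each got one 0.5 mg s.c. thigh injection by pen. Plasma was sampled from pre-dose to 840 h and stored at −20°C. Proteins were precipitated, then LC‐MS/MS (0.729–60.8 nmol/L, analogue internal standard). AUC by non-compartmental methods; CL/F = dose/AUC0‐∞. Group ratios vs normal, with 90% CI.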

[3] = cited from earlier work
plasma protein (albumin) = type: in vitro ADME, human; settings: surface plasmon resonance, in vitro on blood samples taken prior to dosing; across all hepatic function groups
[4] = human, single s.c. 0.5 mg, mild hepatic impairment, n = 8

CC[C@H](C)[C@H](NC(=O)[C@H](Cc1ccccc1)NC(=O)[C@H](CCC(=O)O)NC(=O)[C@H](CCCCNC(=O)COCCOCCNC(=O)COCCOCCNC(=O)CC[C@H](NC(=O)CCCCCCCCCCCCCCCCC(=O)O)C(=O)O)NC(=O)[C@H](C)NC(=O)[C@H](C)NC(=O)[C@H](CCC(N)=O)NC(=O)CNC(=O)[C@H](CCC(=O)O)NC(=O)[C@H](CC(C)C)NC(=O)[C@H](Cc1ccc(O)cc1)NC(=O)[C@H](CO)NC(=O)[C@H](CO)NC(=O)[C@@H](NC(=O)[C@H](CC(=O)O)NC(=O)[C@H](CO)NC(=O)[C@@H](NC(=O)[C@H](Cc1ccccc1)NC(=O)[C@@H](NC(=O)CNC(=O)[C@H](CCC(=O)O)NC(=O)C(C)(C)NC(=O)[C@@H](N)Cc1cnc[nH]1)[C@@H](C)O)[C@@H](C)O)C(C)C)C(=O)N[C@@H](C)C(=O)N[C@@H](Cc1c[nH]c2ccccc12)C(=O)N[C@@H](CC(C)C)C(=O)N[C@H](C(=O)N[C@@H](CCCNC(=N)N)C(=O)NCC(=O)N[C@@H](CCCNC(=N)N)C(=O)NCC(=O)O)C(C)C [semaglutide]
serious adverse events or events leading to participant withdrawal ([1]; all groups): No serious adverse events | severe hypoglycaemic episodes ([1]; all groups): No severe hypoglycaemic episodes | changes in vital signs, clinical laboratory assessments, physical examination or ECG ([1]; normal or impaired hepatic function): No clinically relevant changes | AUC0‐last, ER (90% CI) vs no impairment ([2]; estimated ratio mild impairment/no impairment): 0.96 (0.76, 1.20) | Cmax, ER (90% CI) vs no impairment ([2]; estimated ratio mild impairment/normal function): 0.99 (0.80, 1.23) | AUC0‐∞, ER (90% CI) vs no impairment ([2]; estimated ratio mild impairment/normal function, single s.c. 0.5 mg): 0.95 (0.77, 1.16) | AUC0‐last, ER (90% CI) vs no impairment ([2]; estimated ratio moderate impairment/no impairment): 1.03 (0.92, 1.15) | Cmax, ER (90% CI) vs no impairment ([2]; estimated ratio moderate impairment/normal function): 1.02 (0.88, 1.18) | AUC0‐∞, ER (90% CI) vs no impairment ([2]; estimated ratio moderate impairment/normal function, single s.c. 0.5 mg): 1.02 (0.93, 1.12) | AUC0‐last, ER (90% CI) vs no impairment ([2]; estimated ratio severe impairment/no impairment): 0.93 (0.77, 1.13) | Cmax, ER (90% CI) vs no impairment ([2]; estimated ratio severe impairment/normal function): 1.15 (0.89, 1.48) | AUC0‐∞, ER (90% CI) vs no impairment ([2]; estimated ratio severe impairment/normal function, single s.c. 0.5 mg): 0.97 (0.84, 1.12) | AUC0‐last, estimated mean ([2]; human, single s.c. 0.5 mg, plasma LC-MS/MS, no hepatic impairment, n = 18): 2731 nmol^×h/L | AUC0‐last, estimated mean [2, 4]: 2621 nmol^×h/L | Tmax, median [2, 4]: 65.9 h | AUC0‐last, estimated mean ([2]; human, single s.c. 0.5 mg, moderate hepatic impairment, n = 10): 2807 nmol^×h/L | AUC0‐last, estimated mean ([2]; human, single s.c. 0.5 mg, severe hepatic impairment, n = 7): 2539 nmol^×h/L | CL/F, geometric mean (CV) ([2]; total apparent clearance, CV in %, severe hepatic impairment, n = 7): 0.043 (10.0) L/h | exposure in people with renal impairment vs normal renal function ([3]; after adjusting for specific baseline characteristics): comparable | administered dose excreted in urine as intact semaglutide ([3]; human, radioactive‐labelled compound): 3.1% | median fraction of unbound semaglutide (plasma protein (albumin)): < 1%
